Converted amounts (≈) assume the structure as drawn. Like-named read-outs stand apart in the source and are kept apart here.
Tests used:
human cytochrome bc1 [1] = molecular target: T1, human cytochrome bc1 (Homo sapiens, UniProt P00156); conditions: human IC50 versus C. albicans homolog IC50
Plasma stability = assay type: in vitro ADME, human
S. cerevisiae (BY4741) = assay type: cell-based
C. albicans (SC5314) = assay: C. albicans growth in media with glucose or glycerol as carbon source; assay type: cell-based, Candida albicans
Method in brief: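 Growth compared in synthetic medium of yeast nitrogen base with complete amino acid supplement, containing either 2% glucose or 2% glycerol as carbon source. Data pooled from two independent experiments.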

Solubility limit = assay type: physicochemical
cytochrome bc1 [2] = molecular target: cytochrome bc1 (Candida albicans, UniProt P0C8L0); assay: Cytochrome bc1 enzymatic activity in purified C. albicans mitochondria; assay type: biochemical; conditions: for Extent of inhibition of C. albicans cytochrome bc1 activity: maximal effect
cytochrome bc1 (Candida albicans, UniProt P0C8L0), sequence (P0C8L0 whole entry): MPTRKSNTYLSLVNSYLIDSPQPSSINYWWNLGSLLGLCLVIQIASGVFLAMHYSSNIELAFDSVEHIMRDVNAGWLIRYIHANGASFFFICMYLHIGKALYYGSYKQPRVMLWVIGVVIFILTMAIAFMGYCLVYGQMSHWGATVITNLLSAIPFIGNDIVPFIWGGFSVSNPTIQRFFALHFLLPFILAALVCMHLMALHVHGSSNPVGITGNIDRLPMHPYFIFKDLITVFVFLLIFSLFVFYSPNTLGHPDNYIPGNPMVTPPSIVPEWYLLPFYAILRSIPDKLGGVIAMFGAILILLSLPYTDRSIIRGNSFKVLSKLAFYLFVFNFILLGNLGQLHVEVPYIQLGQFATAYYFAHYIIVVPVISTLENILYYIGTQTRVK

cytochrome bc1 [3] = molecular target: cytochrome bc1 (Saccharomyces cerevisiae, UniProt P00163); assay: Cytochrome bc1 enzymatic activity in purified yeast mitochondria; assay type: biochemical; conditions: read-out: IC50 cytochrome bc1 inhibition; S. cerevisiae mitochondria, wild type
[4] = Mouse liver microsome stability; assay type: in vitro ADME; conditions: 15 minute incubation at 37 C
C. albicans CaCi-2 = assay type: cell-based, Candida albicans; conditions: in the presence of fluconazole; SAR statement
Aspgerillus terreus = assay: Single-agent growth inhibition of Aspgerillus terreus; assay type: cell-based; conditions: enhanced under respiratory growth conditions
[5] = tested on: C. albicans wild-type (SC5314); assay: Emergence of fluconazole-resistant colonies on agar plates; assay type: cell-based, Candida albicans
Scedosporium prolificans = assay: Single-agent growth inhibition of Scedosporium prolificans; assay type: cell-based; conditions: enhanced under respiratory growth conditions
C. albicans = assay: Co-culture of C. albicans with mouse bone-marrow-derived macrophages; assay type: cell-based, Candida albicans; conditions: 5 μM
C. albicans SC5314 [6] = assay: Clonogenic survival in liquid culture; assay type: cell-based, Candida albicans; conditions: for Effect on growth and viability as single agent: 32 mg/L fluconazole alone or 10 μM Inz-5 alone
Rhizopus oryzae = assay: Single-agent growth inhibition of Rhizopus oryzae; assay type: cell-based; conditions: enhanced under respiratory growth conditions
C. albicans SC5314 [7] = assay: Diffusion halo assay on agar plates with various carbon sources; assay type: cell-based, Candida albicans; conditions: 10 μg disc
Method in brief: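 SC5314 cells were spread on agar plates with different carbon sources. These included 80% fetal bovine serum as nutrient source (~0.1-0.2% glucose), high (2%) glucose, galactose and non-fermentable sources. A filter disc carried 10 μg test compound in DMSO or DMSO alone. The zone of growth inhibition was scored.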

HepG2 cells = assay: Mammalian cell respiration toxicity; assay type: cell-based; conditions: Homo sapiens, HepG2, read-out: IC50 toxicity to respiring HepG2 cells
Method in brief: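 HepG2 cells were passaged in high-glucose DMEM, washed and resuspended in glucose-free DMEM with 10 mM galactose to force respiration, then seeded at 10,000 cells/well. After 72 hr with test compound, cellular ATP was measured by luminescent assay (reagent at 1:5 dilution) as a proxy for growth. IC50 was averaged from at least 2 independent experiments.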

malarial cytochrome B = conditions: ref Hughes et al., 1998; cited from earlier work
human cytochrome bc1 [8] = molecular target: T1, human cytochrome bc1; assay: biochemical
[9] = tested on: C. albicans CaCi-2 and rip1Δ/Δ; assay: Mouse systemic infection; assay type: in vivo, Balb/C mice; conditions: low inoculum of CaCi-2 or rip1Δ/Δ; fluconazole 24 mg/kg IP for 3 days
[10] = media containing glycerol as the sole carbon source

Compound: COC(=O)Cn1nc(-c2ccccc2)c2ccccc21 [Inz-1]
- Fold higher IC50 for human than for C. albicans cytochrome bc1 (human cytochrome bc1 [1]): 5.6 fold
- Plasma stability (Plasma stability; incubation of 1 hour at 37 C in human plasma): fully degraded
- Resistance conferred by L275S mutation (S. cerevisiae (BY4741); cytochrome B L275S mutant): confer resistance
- Resistance conferred by P270L mutation (S. cerevisiae (BY4741); cytochrome B P270L mutant): confer resistance
- Growth inhibition (S. cerevisiae (BY4741); glucose media): only mildly slowing growth
- Growth inhibition (S. cerevisiae (BY4741); [10]): potently inhibited growth
- Resistance conferred by G143A mutation (S. cerevisiae (BY4741); yeast cytochrome B G143A mutant, respiratory growth): strong resistance
- Growth inhibition (C. albicans (SC5314); glucose media): only mildly slowing growth
- Growth inhibition (C. albicans (SC5314); [10]): potently inhibited growth
- Solubility limit (Solubility limit): 32 µM (≈ 8.52 µg/mL)
- Extent of inhibition of C. albicans cytochrome bc1 activity (cytochrome bc1 [2]): significant residual activity
- IC50 (cytochrome bc1 [3]): 2500 nM
- Compound remaining in mouse liver microsomes [4]: < 1%

Compound: COC(=O)Cn1nc(-c2cc(C(F)(F)F)ccc2F)c2ccccc21 [Inz-2]
- Potency against the fungal enzyme (cytochrome bc1 [2]; compared with Inz-1): significant enhancement of potency

Compound: COC(=O)Cn1nc(-c2ccccc2)c2cccc(C)c21 [Inz-3]
- Activity against Candida proliferation (C. albicans CaCi-2): beneficial to both the activity and the selectivity

Compound: Cc1cccc2c(-c3cc(C(F)(F)F)ccc3F)nn(Cc3nnn(C)n3)c12 [Inz-5]
- Growth inhibition as a single agent (Aspgerillus terreus): promising growth inhibition
- Effect on colonies ([5]; 10 μM Inz-5 alone): reduced colony size, but no reduction in the total number of colonies
- Effect on emergence of resistant colonies ([5]; 10 μM Inz-5 in combination with 64 mg/L fluconazole): completely abrogated the emergence of resistant colonies
- Plasma stability (Plasma stability; 3 hours of incubation in human serum): fully recovered
- Growth inhibition as a single agent (Scedosporium prolificans): promising growth inhibition
- Extent of inhibition of C. albicans cytochrome bc1 activity (cytochrome bc1 [2]): complete inhibition
- Fungal growth in the presence of macrophages (C. albicans; 14-hour co-culture): sharply curtailed fungal growth
- Escape of C. albicans from macrophages (C. albicans; 2 hours): remained trapped in the phagosome
- Compound remaining in mouse liver microsomes [4]: 19.5%
- Reduction of the number of viable colonies (C. albicans SC5314 [6]; 10 μM Inz-5 in combination with 32 mg/L fluconazole): 97%
- Effect on growth and viability as single agent (C. albicans SC5314 [6]): partially slowed growth
- Growth inhibition as a single agent (Rhizopus oryzae): promising growth inhibition
- Growth inhibition in halo assay (C. albicans SC5314 [7]; 80% fetal bovine serum as the nutrient source): slight growth inhibition
- Growth inhibition in halo assay (C. albicans SC5314 [7]; amino acids, lactate, or acetate as the carbon source): potent and profound growth inhibition
- Growth inhibition in halo assay (C. albicans SC5314 [7]; galactose): moderate growth inhibition
- Growth inhibition in halo assay (C. albicans SC5314 [7]; high glucose): very little growth inhibition
- Activity against Candida proliferation (C. albicans CaCi-2): sub-micromolar activity

Compound: Cn1nnc(Cn2nc(-c3ccccc3)c3ccccc32)n1 [Inz-34]
- Activity against Candida proliferation (C. albicans CaCi-2): retained activity

Compound: c1ccc(-c2nn(Cc3cnccn3)c3ccccc23)cc1 [Inz-37]
- Activity against Candida proliferation (C. albicans CaCi-2): retained activity

Compound: O=C1C(O)=C([C@H]2CC[C@H](c3ccc(Cl)cc3)CC2)C(=O)c2ccccc21 [atovaquone]
- IC50 (HepG2 cells): 12700 nM
- Potency against the malarial cytochrome B (malarial cytochrome B): low nanomolar potency
- IC50 (human cytochrome bc1 [8]): 1800 nM

Compound: OC(Cn1cncn1)(Cn1cncn1)c1ccc(F)cc1F [fluconazole, reference compound]
- Rate of emergence of resistant colonies ([5]; 64 mg/L fluconazole alone): ~ 0.5%
- Effect on growth and viability as single agent (C. albicans SC5314 [6]): slowed growth of the wild-type strain but did not cause a decrease in viability
- Brain fungal burden [9]: eliminated brain colonization

— publication PMC5159300 (Cell chemical biology, 2016)
